Molecules are shown by their SMILES. Active and inactive are the calls of the source. The rule behind the calls is not given here.

This test concerns Plasmodium yoelii nigeriensis. In words: Antimalarial activity in multidrug-resistant Plasmodium yoelii nigeriensis infected Swiss mouse assessed as disease cure at 96 mg/kg, po two devided dose daily for 4 days by 28 day survival assay. It is filed as functional. The gist of the method: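 Swiss mice of either sex (20 2 g) inoculated ip with 1 × 10⁶ MDR P. yoelii nigeriensis (chloroquine-, mefloquine-, halofantrine-resistant) parasites on day 0. Five mice per dose. Oral dosing in groundnut oil (0.1 mL per dose) from day 0 to 3, as two divided doses daily. Thin blood smears on day 4, then twice weekly to day 28. Mice without patent infection by day 28 scored cured; % protection = fraction of mice cured. β-arteether as positive control.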
Regarding `C=C(c1ccccc1)[C@@H]1CO[C@@]2(CC[C@@]3(C)[C@H](CC[C@@H]4[C@@H]3CC[C@]3(C)[C@@H]([C@H](C)CCC(=O)OC)CC[C@@H]43)C2)OO1` (relative stereo; form 2), the outcome was inactive. In the case of `C=C(c1ccccc1)[C@@H]1CO[C@@]2(CC[C@@]3(C)[C@H](CC[C@@H]4[C@@H]3CC[C@]3(C)[C@@H](O)CC[C@@H]43)C2)OO1` (relative stereo; form 1), the result was inactive.

For `C=C(c1ccccc1)[C@@H]1CO[C@@]2(CC[C@@]3(C)[C@H](CC[C@@H]4[C@@H]3CC[C@]3(C)[C@@H]([C@H](C)CCC(=O)OC)CC[C@@H]43)C2)OO1` (relative stereo; form 1), the result was inactive. On to `C=C(c1ccc(Br)cc1)[C@@H]1CO[C@@]2(CC[C@@]3(C)[C@H](CC[C@@H]4[C@@H]3CC[C@]3(C)[C@@H]([C@H](C)CCC(=O)OC)CC[C@@H]43)C2)OO1` (relative stereo; form 2), for which the outcome was inactive. For the compound `C=C(c1ccc(F)cc1)[C@@H]1CO[C@@]2(CC[C@@]3(C)[C@H](CC[C@@H]4[C@@H]3CC[C@]3(C)[C@@H]([C@H](C)CCC(=O)OC)CC[C@@H]43)C2)OO1` (relative stereo; form 2), the result was inactive. The same measure for `C=C(c1ccc(F)cc1)[C@@H]1CO[C@@]2(CC[C@@]3(C)[C@H](CC[C@@H]4[C@@H]3CC[C@]3(C)[C@@H]([C@H](C)CCC(=O)OC)CC[C@@H]43)C2)OO1` (relative stereo; form 1): “inactive”; for `C=C(c1ccccc1)[C@@H]1CO[C@@]2(CC[C@@]3(C)[C@H](CC[C@@H]4[C@@H]3CC[C@]3(C)[C@@H]([C@H](C)C(C)=O)CC[C@@H]43)C2)OO1` (relative stereo; form 1): “inactive”.

As to `C=C(c1ccc(Cl)cc1)[C@@H]1CO[C@@]2(CC[C@@]3(C)[C@H](CC[C@@H]4[C@@H]3CC[C@]3(C)[C@@H]([C@H](C)CCC(=O)OC)CC[C@@H]43)C2)OO1` (relative stereo; form 2), the result was inactive. Regarding `C=C(c1ccc(Br)cc1)[C@@H]1CO[C@@]2(CC[C@@]3(C)[C@H](CC[C@@H]4[C@@H]3CC[C@]3(C)[C@@H]([C@H](C)C(C)=O)CC[C@@H]43)C2)OO1` (relative stereo; form 1), the outcome was inactive. `C=C(c1ccccc1)[C@@H]1CO[C@@]2(CC[C@@]3(C)[C@H](CC[C@@H]4[C@@H]3CC[C@]3(C)[C@@H](C(C)=O)CC[C@@H]43)C2)OO1` (relative stereo; form 1): the outcome was inactive. As for `C=C(c1ccc(Cl)cc1)[C@@H]1CO[C@@]2(CC[C@@]3(C)[C@H](CC[C@@H]4[C@@H]3CC[C@]3(C)[C@@H]([C@H](C)C(C)=O)CC[C@@H]43)C2)OO1` (relative stereo; form 2), the result was inactive. In the case of `C=C(c1ccc(Br)cc1)[C@@H]1CO[C@@]2(CC[C@@]3(C)[C@H](CC[C@@H]4[C@@H]3CC[C@]3(C)[C@@H]([C@H](C)CCC(=O)OC)CC[C@@H]43)C2)OO1` (relative stereo; form 1) it was “inactive”. Take `C=C(c1ccc(Br)cc1)[C@@H]1CO[C@@]2(CC[C@@]3(C)[C@H](CC[C@@H]4[C@@H]3CC[C@]3(C)[C@@H]([C@H](C)C(C)=O)CC[C@@H]43)C2)OO1` (relative stereo; form 2): the outcome was inactive. Take `C=C(c1ccc(Br)cc1)[C@@H]1CO[C@@]2(CC[C@@]3(C)[C@H](CC[C@@H]4[C@@H]3CC[C@]3(C)[C@@H](O)CC[C@@H]43)C2)OO1` (relative stereo; form 1): the outcome was inactive. On to `C=C(c1ccc(Cl)cc1)[C@@H]1CO[C@@]2(CC[C@@]3(C)[C@H](CC[C@@H]4[C@@H]3CC[C@]3(C)[C@@H]([C@H](C)CCC(=O)OC)CC[C@@H]43)C2)OO1` (relative stereo; form 1), for which the result was inactive.

With `C=C(c1ccc(Cl)cc1)[C@@H]1CO[C@@]2(CC[C@@]3(C)[C@H](CC[C@@H]4[C@@H]3CC[C@]3(C)[C@@H]([C@H](C)C(C)=O)CC[C@@H]43)C2)OO1` (relative stereo; form 1), the outcome was inactive.
